Data set [1] has as its system MCF7. Kind of data set: Cytotoxicity against human MCF7 cells assessed as growth inhibition after 72 hrs by MTT assay. The data set is classed as functional, cell-based. To be noted: MCF7, 72 h. In a few lines:
(§1)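 Antiproliferative activity measured by MTT assay. EC50 is the average of triplicate experiments, with error as SEM.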

The nature of data set [2]: Half life in mouse liver microsomes at 1 uM incubated for 15 mins prior to beta-NADPH addition by LC-MS/MS analysis. The data set is classed as ADME, Microsome. The following applies: for t1/2: microsomes, 0.25 h, 1 µM. In a few lines: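 Compounds at 1 μM incubated with mouse liver microsomes. Degradation followed by LC–MS and reported as half-life.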
Data set [3] has as its system MDA-MB-231. The experiment in a line: Upregulation of Hsp90 protein expression in human MDA-MB-231 cells at 0.6 to 10 uM after 24 hrs by Western blot analysis. Format: functional, cell-based. In a few lines:
(§2)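 MCF7 and MDA-MB-231 cells treated for 24 h across a range of concentrations. Lysates Western blotted for p53, Akt1, Raf1, Hsp70 and Hsp90. Representative of triplicate experiments.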

The nature of data set [4]: Selectivity ratio of EC50 for C57BL/6 mouse MEF to EC50 for human MDA-MB-231 cells. Format: ADME. To be noted: C57BL/6, mouse and human, mouse embryonic fibroblasts (MEF) versus MDA-MB-231 cells. In a few lines: (§3)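 Antiproliferative EC50 values measured by MTT assay in mouse embryonic fibroblasts and in the breast cancer line (MCF7 or MDA-MB-231), averaged over triplicate experiments, error SEM. Selectivity taken as the ratio of fibroblast EC50 to cancer-cell EC50.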

In data set [5] the test system is MDA-MB-231. Kind of data set: Upregulation of Hsp70 protein expression in human MDA-MB-231 cells at 0.6 to 10 uM after 24 hrs by Western blot analysis. Format: functional, cell-based. The essentials: as §2
The test system of data set [6] is MCF7. Kind of data set: Upregulation of Hsp90 protein expression in human MCF7 cells at 0.6 to 10 uM after 24 hrs by Western blot analysis. Format: functional, cell-based. In a few lines:
as §2
Background: A western blot detects proteins with antibodies after separation by electrophoresis.

In data set [7] the test system is MCF7. Kind of data set: Inhibition of HSP70 in human MCF7 cells assessed as induction of […] p53 level at 5 to 10 uM after 24 hrs by Western blot analysis. Format: cell-based. In a few lines: as §2
Data set [8] concerns MCF7. The experiment in a line: Inhibition of HSP70 in human MCF7 cells assessed as reduction of Akt1 level at 0.6 to 10 uM after 24 hrs by Western blot analysis. The data set is classed as cell-based. The essentials:
(§4)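 MCF7 or MDA-MB-231 cells treated for 24 h across a range of concentrations. Lysates probed by Western blot for the Hsp70 clients p53, Akt1 and Raf1, alongside Hsp70 and Hsp90. Blots are representative of experiments run in triplicate.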

Another data set deals with MEF. The experiment in a line: Cytotoxicity against C57BL/6 mouse MEF assessed as growth inhibition after 72 hrs by MTT assay. The following applies: C57BL/6, MEF. Format: cell-based. In a few lines: as §1
Data set [9] can be described thus: Selectivity ratio of EC50 for C57BL/6 mouse MEF to EC50 for human MCF-7 cells. The data set is classed as ADME, cell-based. The following applies: C57BL/6, mouse and human, mouse embryonic fibroblasts (MEF) versus MCF-7 cells; read-out: Ratio EC50. The essentials: as §3
Data set [10] deals with MDA-MB-231. The experiment in a line: Inhibition of HSP70 in human MDA-MB-231 cells assessed as reduction of Akt1 level at 0.6 to 10 uM after 24 hrs by Western blot analysis. Format: cell-based. In a few lines:
as §4

In data set [11] the test system is MCF7. Kind of data set: Inhibition of HSP70 in human MCF7 cells assessed as reduction of Raf level at 0.6 to 10 uM after 24 hrs by Western blot analysis. The data set is classed as cell-based. The essentials:
as §4

In data set [12] the test system is MCF7. Kind of data set: Upregulation of Hsp70 protein expression in human MCF7 cells at 0.6 to 10 uM after 24 hrs by Western blot analysis. The data set is classed as functional, cell-based. In a few lines:
as §2

The test system of data set [13] is MDA-MB-231. Kind of data set: Cytotoxicity against human MDA-MB-231 cells assessed as growth inhibition after 72 hrs by MTT assay. The following applies: MDA-MB-231, 72 h. Format: functional, cell-based. The essentials: as §1
For data set [14], the system named is MDA-MB-231. Kind of data set: Inhibition of HSP70 in human MDA-MB-231 cells assessed as reduction of Raf level at 0.6 to 10 uM after 24 hrs by Western blot analysis. Format: cell-based. In a few lines: as §4
The subject of data set [15] is MDA-MB-231. Kind of data set: Induction of autophagic flux in human MDA-MB-231 cells assessed as increase in p62 oligomerization at 5 to 10 uM after 24 hrs. The data set is classed as functional, cell-based.
Data set [16] concerns MCF7. The experiment in a line: Induction of autophagic flux in human MCF7 cells assessed as increase in p62 oligomerization at 5 to 10 uM after 24 hrs. The data set is classed as functional, cell-based.
In data set [17] the test system is MDA-MB-231. Kind of data set: Induction of autophagic flux in human MDA-MB-231 cells assessed as decrease in p62 monomer level at 5 to 10 uM after 24 hrs. The data set is classed as functional, cell-based.
Data set [18] has as its system MDA-MB-231. The experiment in a line: Induction of apoptosis in human MDA-MB-231 cells assessed as caspase-3 cleavage at 10 uM after 48 hrs. Format: functional, cell-based. In a few lines: (§5)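 MDA-MB-231 cells treated for 48 h. Cleavage of caspase 3 and PARP detected by Western blot. Representative of duplicate experiments.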
Data set [19] has as its system MDA-MB-231. The experiment in a line: Induction of apoptosis in human MDA-MB-231 cells assessed as PARP cleavage at 10 uM after 48 hrs. The data set is classed as functional, cell-based. The essentials: as §5
In data set [20] the test system is MCF7. The experiment in a line: Induction of autophagic flux in human MCF7 cells assessed as decrease in p62 monomer level at 5 to 10 uM after 24 hrs. Format: functional, cell-based.
A short description of data set [21]: Binding affinity to [1H-15N]-DnaK (1 to 388) nucleotide binding domain (unknown origin) at 200 uM by NMR analysis.
The nature of data set [22]: Drug metabolism in mouse liver microsomes assessed as compound life time. The data set is classed as ADME, Microsome. The essentials: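 Compounds at 1 μM incubated with liver microsomes from C57BL/6 mice; disappearance of parent compound followed by LC–MS and reported as microsomal lifetime (t1/2, min).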
In general terms: Liver microsomes are vesicles of endoplasmic reticulum, rich in cytochrome P450 enzymes.

Active and inactive are the calls of the source. No cut-off for these calls is given here.

The term EC50 denotes the concentration needed to bring the measured effect to its halfway point. By inhibition is commonly meant the change of the read-out against control, counted positive when it falls. As to `CCn1c(=O)/c(=C2\Sc3cccc(F)c3N2C)s/c1=C\c1scc[n+]1Cc1ccccc1.[Cl-]`, the EC50 in the data set on MCF7 [1] is 1 µM; in the data set on MEF, 8.3 µM; with MDA-MB-231 [13], 0.4 µM. The t1/2 result in data set [2] is listed as “ND(Insoluble)”. The result in the data set on MDA-MB-231 [3], with MDA-MB-231 [5], in the data set with MCF7 [6] and with MCF7 [12] was inactive. Moreover, the selectivity ratio was 21 in [4] and 8 in data set [9]. For the same molecule, the inhibition entry in the data set with MCF7 [7] is “Active”. Further, the inhibition in the data set with MCF7 [8], with MDA-MB-231 [10], with MCF7 [11] and in the data set on MDA-MB-231 [14] was 25% throughout.

With `CCn1c(=O)/c(=C2\Sc3cc(Cl)ccc3N2C)s/c1=C\c1scc[n+]1Cc1ccccc1.[Cl-]`, the EC50 in the data set on MCF7 [1] was found to be 0.7 µM; in the data set with MEF, 24 µM; in the data set on MDA-MB-231 [13], 0.4 µM. In addition, the t1/2 in data set [2] is 37 min. In addition, the outcome in the data set with MDA-MB-231 [15], with MCF7 [16], in the data set with MDA-MB-231 [17], with MDA-MB-231 [18], in the data set with MDA-MB-231 [19] and in the data set on MCF7 [20] was Active. Besides, the result in data set [21] was Active.

By half-life is commonly meant how long it takes for the measured level to halve. A high value points to slow loss. As for `CCn1c(=O)/c(=C2\Sc3ccccc3N2C)s/c1=C\c1cccc[n+]1CC.[Cl-]`, the EC50 is 2.2 µM in the data set on MCF7 [1], more than 50 µM in the data set on MEF and 1.4 µM in the data set with MDA-MB-231 [13]. In data set [2] (liver microsomes), this molecule gave a half-life at 1 µM of less than 5 min. Further, the Time in data set [22] is on record as 4.4 min.

For the origin of these results see ChEMBL document CHEMBL3091336, “Analogs of the Allosteric Heat Shock Protein 70 (Hsp70) Inhibitor, MKT-077, as Anti-Cancer Agents” (ACS Med Chem Lett, 2013).
